Columns and labels:
Plasmodium falciparum [1] = assay: Antimalarial activity after 48 hrs against chloroquine-sensitive Plasmodium falciparum 3D7 by [3H]hypoxanthine uptake; assay type: functional, organism-based
Summary of the method: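 Asynchronous culture (65-75% rings, 0.5% parasitemia, 2.5% final hematocrit) in RPMI 1640 with 0.5% Albumax II, 0.2% glucose, 0.03% L-glutamine and 5 µM hypoxanthine. Triplicate wells with a 3-fold series of 10.0–0.0412 µg/mL; final DMSO ≤0.01%. 37 °C, 5% CO2: 24 h, then 0.2 µCi/well [3H]hypoxanthine for a further 24 h. Frozen, harvested, scintillation-counted. IC50 from curve fit; mean of 2–3 experiments.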

KB = assay: Cytotoxicity against human KB cells after 48 hrs by alamar blue assay; assay type: cell-based
Plasmodium falciparum [2] = assay: Antimalarial activity after 48 hrs against chloroquine-resistant Plasmodium falciparum K1 by [3H]hypoxanthine uptake; assay type: functional, organism-based
Summary of the method: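 Asynchronous P. falciparum K1 culture (65-75% ring stage, 0.5% parasitemia; chloroquine, pyrimethamine, cycloguanil resistant) at 2.5% hematocrit in RPMI 1640 with 0.5% Albumax II, glucose, L-glutamine, 5 µM hypoxanthine. Triplicate 3-fold dilutions 10.0–0.0412 µg/mL, DMSO ≤0.01% final, 37 °C, 5% CO2. [3H]-hypoxanthine (0.2 µCi/well) added at 24 h, incorporation counted after further 24 h. IC50 by curve fit, 2–3 experiments.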

[3] = Selectivity index, ratio of IC50 for human KB cells to IC50 for chloroquine-sensitive Plasmodium falciparum 3D7; assay type: toxicity, cell-based; conditions: read-out: Ratio IC50
Summary of the method: (§1)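 KB IC50 divided by the parasite IC50 (K1 or 3D7). KB cells seeded at 4×10^4 cells/mL in RPMI 1640 with 10% heat-inactivated FCS and grown 24 h. Triplicate dilution series then added for 72 h. AlamarBlue for 2–4 h, fluorescence ex 530/em 585 nm, IC50 by curve fit. Podophyllotoxin as positive control.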

[4] = Resistant index, ratio of IC50 for chloroquine-resistant Plasmodium falciparum K1 to IC50 for chloroquine-sensitive Plasmodium falciparum 3D7; assay type: functional
Summary of the method: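 IC50 against K1 divided by IC50 against 3D7 (drug-sensitive NF54 clone). Both from [3H]-hypoxanthine incorporation over 48 h: asynchronous cultures at 0.5% parasitemia, 2.5% hematocrit, 3-fold dilutions 10.0–0.0412 µg/mL in triplicate. Label added at 24 h. Means of 2–3 independent experiments.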

[5] = Selectivity index, ratio of IC50 for human KB cells to IC50 for chloroquine-resistant Plasmodium falciparum K1; assay type: toxicity, cell-based; conditions: read-out: Ratio IC50; summary of the method: as §1

Row | SMILES | IC50 (Plasmodium falciparum [1]) [nM] | IC50 (KB) [µM] | IC50 (Plasmodium falciparum [2]) [nM] | selectivity ratio [3] | Ratio IC50 [4] | selectivity ratio [5]
1 | CCOC(=O)c1c(-c2ccc(Cl)cc2)[n+]([O-])c2ccccc2[n+]1[O-] | > 10000 |  |  |  |  | 
2 | CCN(CC)CCCC(C)Nc1ccnc2cc(Cl)ccc12 (stereo not given) [CHLOROQUINE] |  | 110 |  |  |  | 
3 | N#Cc1c(-c2ccc(Cl)cc2)[n+]([O-])c2ccc(F)cc2[n+]1[O-] | 4210 |  |  |  |  | 
4 | COc1cc([C@@H]2c3cc4c(cc3[C@H](O)[C@H]3COC(=O)[C@H]23)OCO4)cc(OC)c1OC [PODOFILOX] |  | 0.003 |  |  |  | 
5 | COC(=O)c1ccc(-c2c(C#N)[n+]([O-])c3cc(Cl)ccc3[n+]2[O-])cc1 | > 20000 |  |  |  |  | 
6 | CCOC(=O)c1c(-c2ccccc2)[n+]([O-])c2cc(Cl)c(Cl)cc2[n+]1[O-] | > 7000 |  |  |  |  | 
7 | N#Cc1c(-c2ccc(OC(F)(F)F)cc2)[n+]([O-])c2ccc(Cl)cc2[n+]1[O-] | 710 | 2.35 | 930 | 3.31 | 1.31 | 2.53
8 | COc1ccc(-c2c(C#N)[n+]([O-])c3cc(C)ccc3[n+]2[O-])cc1 | 2770 |  |  |  |  | 
9 | N#Cc1c(-c2ccc(F)cc2)[n+]([O-])c2ccccc2[n+]1[O-] | 3910 |  |  |  |  | 
10 | N#Cc1c(-c2ccccc2)[n+]([O-])c2ccc(Cl)cc2[n+]1[O-] | > 5000 |  |  |  |  | 
11 | COc1ccc(-c2c(C#N)[n+]([O-])c3cc(Cl)c(Cl)cc3[n+]2[O-])cc1 | > 20000 |  |  |  |  | 
12 | COc1ccc2c(c1)[n+]([O-])c(C#N)c(-c1ccccc1)[n+]2[O-] | 1470 | 10.5 | 720 | 7.12 | 0.49 | 14.5
13 | CCOC(=O)c1c(-c2ccccc2)[n+]([O-])c2cc(F)c(F)cc2[n+]1[O-] | > 10000 |  |  |  |  | 
14 | COC(=O)c1ccc(-c2c(C#N)[n+]([O-])c3cc(OC)ccc3[n+]2[O-])cc1 | 3160 |  |  |  |  | 
15 | N#Cc1c(-c2ccc(F)cc2)[n+]([O-])c2cc(Cl)c(Cl)cc2[n+]1[O-] | > 10000 |  |  |  |  | 
16 | Cc1ccc(-c2c(C#N)[n+]([O-])c3cc(C)ccc3[n+]2[O-])cc1 | 1300 | 25 | 950 | 19.2 | 0.73 | 26.2
17 | Cc1ccc2c(c1)[n+]([O-])c(C#N)c(-c1ccc(OC(F)(F)F)cc1)[n+]2[O-] | 750 | 8.12 | 380 | 10.8 | 0.51 | 21.4
18 | N#Cc1c(-c2ccc(OC(F)(F)F)cc2)[n+]([O-])c2ccc(F)cc2[n+]1[O-] | 1700 | 2.61 | > 8000 | 1.54 |  | 
19 | COC(=O)c1ccc(-c2c(C#N)[n+]([O-])c3cc(C)ccc3[n+]2[O-])cc1 | 2150 |  |  |  |  | 
20 | CCOC(=O)c1c(-c2ccccc2)[n+]([O-])c2cc(C)c(C)cc2[n+]1[O-] | 1180 | > 60 | > 10000 | > 50 |  | 

Row | SMILES | IC50 (Plasmodium falciparum [1]) [nM] | IC50 (KB) [µM] | IC50 (Plasmodium falciparum [2]) [nM] | selectivity ratio [3] | Ratio IC50 [4] | selectivity ratio [5]
21 | Cc1ccc(-c2c(C#N)[n+]([O-])c3cc(Cl)ccc3[n+]2[O-])cc1 | > 10000 |  |  |  |  | 
22 | N#Cc1c(-c2ccc(F)cc2)[n+]([O-])c2ccc(Cl)cc2[n+]1[O-] | 5830 |  |  |  |  | 
23 | N#Cc1c(-c2ccc(F)cc2)[n+]([O-])c2ccc(C(F)(F)F)cc2[n+]1[O-] | 660 | 2.85 | 520 | 4.32 | 0.79 | 5.48
24 | COc1ccc2c(c1)[n+]([O-])c(C#N)c(-c1ccc(OC(F)(F)F)cc1)[n+]2[O-] | 930 | 8.25 | 1250 | 8.87 | 1.35 | 6.58
25 | COc1ccc(-c2c(C#N)[n+]([O-])c3cc(C)c(C)cc3[n+]2[O-])cc1 | 3020 |  |  |  |  | 
26 | N#Cc1c(-c2ccc(Cl)cc2)[n+]([O-])c2ccc(C(F)(F)F)cc2[n+]1[O-] | 1560 | 2.76 | 1770 | 1.77 | 1.13 | 1.56
27 | Cc1ccc2c(c1)[n+]([O-])c(C#N)c(-c1ccc(F)cc1)[n+]2[O-] | 880 | 11.2 | 370 | 12.7 | 0.42 | 30.4
28 | COc1ccc(-c2c(C#N)[n+]([O-])c3cc(OC)ccc3[n+]2[O-])cc1 | 2290 |  |  |  |  | 
29 | Cc1ccc(-c2c(C(=O)O)[n+]([O-])c3ccccc3[n+]2[O-])cc1 | > 10000 |  |  |  |  | 
30 | O=C(O)c1c(-c2ccc(Cl)cc2)[n+]([O-])c2ccccc2[n+]1[O-] | > 10000 |  |  |  |  | 
31 | Cc1cc2c(cc1C)[n+]([O-])c(-c1ccc(OC(F)(F)F)cc1)c(C#N)[n+]2[O-] | > 5000 |  |  |  |  | 
32 | N#Cc1c(-c2ccc(Cl)cc2)[n+]([O-])c2ccc(Cl)cc2[n+]1[O-] | > 5000 |  |  |  |  | 
33 | Cc1cc2c(cc1C)[n+]([O-])c(-c1ccc(F)cc1)c(C#N)[n+]2[O-] | 1260 | 18.8 | 930 | 14.9 | 0.73 | 20.4
34 | N#Cc1c(-c2ccc(Cl)cc2)[n+]([O-])c2ccccc2[n+]1[O-] | 1010 | 9.73 | 410 | 9.63 | 0.41 | 23.6
35 | N#Cc1c(-c2ccc(F)cc2)[n+]([O-])c2ccc(F)cc2[n+]1[O-] | 5780 |  |  |  |  | 
36 | COC(=O)c1ccc(-c2c(C#N)[n+]([O-])c3cc(C(F)(F)F)ccc3[n+]2[O-])cc1 | 2030 |  |  |  |  | 
37 | COc1ccc2c(c1)[n+]([O-])c(C#N)c(-c1ccc(C)cc1)[n+]2[O-] | 810 | 16.9 | 2290 | 20.9 | 2.83 | 7.39
38 | COc1ccc2c(c1)[n+]([O-])c(C#N)c(-c1ccc(Cl)cc1)[n+]2[O-] | 730 | 17.5 | 470 | 24 | 0.64 | 37.5
39 | CCOC(=O)c1c(-c2ccccc2)[n+]([O-])c2ccc(Cl)cc2[n+]1[O-] | 3220 |  |  |  |  | 
40 | CCOC(=O)c1c(-c2ccccc2)[n+]([O-])c2ccc(OC)cc2[n+]1[O-] | > 10000 |  |  |  |  | 

Row | SMILES | IC50 (Plasmodium falciparum [1]) [nM] | IC50 (KB) [µM] | IC50 (Plasmodium falciparum [2]) [nM] | selectivity ratio [3] | Ratio IC50 [4] | selectivity ratio [5]
41 | Cc1ccc(-c2c(C#N)[n+]([O-])c3cc(F)ccc3[n+]2[O-])cc1 | > 10000 |  |  |  |  | 
42 | N#Cc1c(-c2ccc(OC(F)(F)F)cc2)[n+]([O-])c2ccc(C(F)(F)F)cc2[n+]1[O-] | 1930 | 13.5 | 550 | 6.97 | 0.28 | 24.4
43 | CCOC(=O)c1c(-c2ccccc2)[n+]([O-])c2ccc(C)cc2[n+]1[O-] | > 10000 |  |  |  |  | 
44 | COc1ccc(-c2c(C#N)[n+]([O-])c3cc(F)ccc3[n+]2[O-])cc1 | > 20000 |  |  |  |  | 
45 | COc1ccc2c(c1)[n+]([O-])c(C#N)c(-c1ccc(F)cc1)[n+]2[O-] | 870 | 18.5 | 360 | 21.3 | 0.42 | 50.9
46 | N#Cc1c(-c2ccccc2)[n+]([O-])c2ccc(C(F)(F)F)cc2[n+]1[O-] | 330 | 2.82 | 180 | 8.55 | 0.55 | 15.7
47 | CCOC(=O)c1c(-c2ccccc2)[n+]([O-])c2ccccc2[n+]1[O-] | > 10000 |  |  |  |  | 
48 | COc1ccc(-c2c(C#N)[n+]([O-])c3cc(Cl)ccc3[n+]2[O-])cc1 | > 10000 |  |  |  |  | 
49 | Cc1ccc2c(c1)[n+]([O-])c(C#N)c(-c1ccccc1)[n+]2[O-] | 1550 | 11.7 | 740 | 7.52 | 0.48 | 15.8
50 | N#Cc1c(-c2ccccc2)[n+]([O-])c2ccccc2[n+]1[O-] | 2350 |  |  |  |  | 
51 | COc1ccc(-c2c(C#N)[n+]([O-])c3cc(C(F)(F)F)ccc3[n+]2[O-])cc1 | 2440 |  |  |  |  | 
52 | Cc1ccc(-c2c(C#N)[n+]([O-])c3cc(C(F)(F)F)ccc3[n+]2[O-])cc1 | 720 | 3.17 | 870 | 4.4 | 1.21 | 3.64
53 | N#Cc1c(-c2ccccc2)[n+]([O-])c2ccc(F)cc2[n+]1[O-] | > 10000 |  |  |  |  | 
54 | COC(=O)c1ccc(-c2c(C#N)[n+]([O-])c3cc(F)ccc3[n+]2[O-])cc1 | > 20000 |  |  |  |  | 
55 | COC(=O)c1ccc(-c2c(C#N)[n+]([O-])c3ccccc3[n+]2[O-])cc1 | 6540 |  |  |  |  | 
56 | COc1ccc(-c2c(C#N)[n+]([O-])c3ccccc3[n+]2[O-])cc1 | 3140 |  |  |  |  | 
57 | Cc1ccc(-c2c(C#N)[n+]([O-])c3ccccc3[n+]2[O-])cc1 | 3460 |  |  |  |  | 
58 | CCOC(=O)c1c(-c2ccc(C)cc2)[n+]([O-])c2ccccc2[n+]1[O-] | > 10000 |  |  |  |  | 
59 | N#Cc1c(-c2ccc(OC(F)(F)F)cc2)[n+]([O-])c2cc(Cl)c(Cl)cc2[n+]1[O-] | > 10000 |  |  |  |  | 

Reference: ChEMBL document CHEMBL1140972, “Synthesis and structure-activity relationship of 3-phenylquinoxaline 1,4-di-N-oxide derivatives as antimalarial agents” (Eur J Med Chem, 2008)
